Measured values as given in ChEMBL document CHEMBL5303300, “EUbOPEN Chemogenomics Library - Multiplex” (2023).
Where “and” joins values, the source holds several entries; their conditions need not be identical. Equal values may be shown once.

Test system: Fibroblast
Experiment: Multiplex assay against human fibroblast
Type: toxicity, cell-based
Details: number of replicates 2
In short: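 Four dyes were applied at seeding to live cells: Hoechst33342, BioTracker Green Microtubule Cytoskeleton Dye, MitoTracker Red and Annexin V Alexa Fluor 680. Imaging after compound addition used a CQ1 microscope at 37°C and 5% CO2. CellPathfinder machine-learning gating then sorted cells into Hoechst high-intensity objects or normal cells, normal cells into healthy, pyknosed or fragmented nuclei, and pyknosed cells into mitotic or apoptotic, with tubulin, mitochondrial-mass and membrane-permeability phenotypes given as per cents of healthy-nucleus cells.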

[1] = 12 h, 1 µM, compound concentration 1 uM
[2] = 12 h, 10 µM, compound concentration 10 uM
[3] = 24 h, 1 µM, compound concentration 1 uM
[4] = 24 h, 10 µM, compound concentration 10 uM
[5] = 48 h, 1 µM, compound concentration 1 uM
[6] = 48 h, 10 µM, compound concentration 10 uM

## CCn1ccc(Nc2ncc3c(n2)-c2c(nn(C)c2-c2ccc(-c4cnn(C)c4)cc2Cl)CC3)n1
[1]
  Population Apoptotic (%): 36% and 33%
  Population Fragmented Nuclei (%): 11% and 9%
  Population Healthy Nuclei (%): 71% and 65%
  Population Hoechst High Intensity Objects (%): 0%
  Population Membrane Permeable-Phenotype (%): 8% and 7%
  Population Mitochondria Different-Phenotype (%): 1% and 2%
  Population Mitotic Cells (%): 63% and 66%
  Population Normal (%): 99%
  Population Pyknosed Nuclei (%): 17% and 25%
  Population Tubulin-Different-Phenotype (%): 14% and 18%
  Total Cell Count: 258 and 213
[2]
  Population Apoptotic (%): 51% and 48%
  Population Fragmented Nuclei (%): 11%
  Population Healthy Nuclei (%): 75% and 69%
  Population Hoechst High Intensity Objects (%): 0%
  Population Membrane Permeable-Phenotype (%): 5% and 6%
  Population Mitochondria Different-Phenotype (%): 2% and 1%
  Population Mitotic Cells (%): 48% and 51%
  Population Normal (%): 100%
  Population Pyknosed Nuclei (%): 13% and 19%
  Population Tubulin-Different-Phenotype (%): 56% and 41%
  Total Cell Count: 204 and 191
[3]
  Population Apoptotic (%): 40% and 49%
  Population Fragmented Nuclei (%): 10% and 7%
  Population Healthy Nuclei (%): 75% and 66%
  Population Hoechst High Intensity Objects (%): 0%
  Population Membrane Permeable-Phenotype (%): 2% and 6%
  Population Mitochondria Different-Phenotype (%): 0% and 1%
  Population Mitotic Cells (%): 59% and 50%
  Population Normal (%): 100% and 99%
  Population Pyknosed Nuclei (%): 13% and 25%
  Population Tubulin-Different-Phenotype (%): 7% and 8%
  Total Cell Count: 239 and 234
[4]
  Population Apoptotic (%): 60% and 55%
  Population Fragmented Nuclei (%): 8% and 6%
  Population Healthy Nuclei (%): 78% and 77%
  Population Hoechst High Intensity Objects (%): 0%
  Population Membrane Permeable-Phenotype (%): 1% and 4%
  Population Mitochondria Different-Phenotype (%): 1% and 2%
  Population Mitotic Cells (%): 40% and 44%
  Population Normal (%): 100% and 99%
  Population Pyknosed Nuclei (%): 12% and 15%
  Population Tubulin-Different-Phenotype (%): 62% and 39%
  Total Cell Count: 202 and 187
[5]
  Population Apoptotic (%): 71% and 69%
  Population Fragmented Nuclei (%): 13% and 12%
  Population Healthy Nuclei (%): 75% and 67%
  Population Hoechst High Intensity Objects (%): 0%
  Population Membrane Permeable-Phenotype (%): 2% and 3%
  Population Mitochondria Different-Phenotype (%): 0%
  Population Mitotic Cells (%): 28% and 30%
  Population Normal (%): 99% and 100%
  Population Pyknosed Nuclei (%): 11% and 19%
  Population Tubulin-Different-Phenotype (%): 6% and 7%
  Total Cell Count: 252 and 233
[6]
  Population Apoptotic (%): 84% and 82%
  Population Fragmented Nuclei (%): 14% and 8%
  Population Healthy Nuclei (%): 68% and 75%
  Population Hoechst High Intensity Objects (%): 0%
  Population Membrane Permeable-Phenotype (%): 2% and 3%
  Population Mitochondria Different-Phenotype (%): 4% and 3%
  Population Mitotic Cells (%): 15% and 17%
  Population Normal (%): 100%
  Population Pyknosed Nuclei (%): 16%
  Population Tubulin-Different-Phenotype (%): 56% and 38%
  Total Cell Count: 195 and 170
